Source: the M2OR odorant receptor database

Columns and labels:
Conditions in all cases: stereoisomer not certain
UniProt Q8VGC6 = molecular target: T1, UniProt Q8VGC6
T1 sequence (whole entry): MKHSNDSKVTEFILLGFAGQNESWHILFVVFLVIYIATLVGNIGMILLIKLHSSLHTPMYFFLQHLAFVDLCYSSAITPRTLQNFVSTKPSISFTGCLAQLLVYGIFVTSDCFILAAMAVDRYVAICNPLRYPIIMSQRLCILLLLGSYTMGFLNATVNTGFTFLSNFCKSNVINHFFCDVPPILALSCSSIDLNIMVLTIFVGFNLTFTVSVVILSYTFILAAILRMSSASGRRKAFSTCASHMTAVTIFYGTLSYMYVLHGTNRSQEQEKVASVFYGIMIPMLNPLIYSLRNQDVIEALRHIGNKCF
Outline: (§1)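 Assay methods differ from source to source, frequently being transient luciferase assays in mammalian cell lines. For each receptor–molecule pair, the label responsive (active) applies when the original authors judged the measured signal statistically different from baseline, and non-responsive (inactive) applies otherwise.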

UniProt Q8VGD7 = molecular target: T2, UniProt Q8VGD7
T2 sequence (whole entry): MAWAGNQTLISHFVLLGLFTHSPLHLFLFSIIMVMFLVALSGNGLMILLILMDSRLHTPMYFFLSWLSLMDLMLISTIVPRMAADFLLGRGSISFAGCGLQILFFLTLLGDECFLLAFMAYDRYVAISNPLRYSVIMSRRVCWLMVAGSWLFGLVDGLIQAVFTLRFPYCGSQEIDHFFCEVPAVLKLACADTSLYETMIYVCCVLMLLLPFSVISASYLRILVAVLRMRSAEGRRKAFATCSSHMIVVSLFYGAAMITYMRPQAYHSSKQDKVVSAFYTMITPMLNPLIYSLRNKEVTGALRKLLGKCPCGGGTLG
Outline: as §1

UniProt Q8VGH1 = molecular target: T3, UniProt Q8VGH1
T3 sequence (whole entry): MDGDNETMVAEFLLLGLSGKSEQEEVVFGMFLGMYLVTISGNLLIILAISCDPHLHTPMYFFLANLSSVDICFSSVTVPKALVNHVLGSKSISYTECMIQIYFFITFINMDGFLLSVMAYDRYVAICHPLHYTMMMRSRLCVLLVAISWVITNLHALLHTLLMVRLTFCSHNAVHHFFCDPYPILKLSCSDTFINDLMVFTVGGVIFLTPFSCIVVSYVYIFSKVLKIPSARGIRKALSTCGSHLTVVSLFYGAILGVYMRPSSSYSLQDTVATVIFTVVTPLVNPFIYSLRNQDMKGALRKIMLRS
Outline: as §1

UniProt Q8VGJ1 = molecular target: T4, UniProt Q8VGJ1
T4 sequence (whole entry): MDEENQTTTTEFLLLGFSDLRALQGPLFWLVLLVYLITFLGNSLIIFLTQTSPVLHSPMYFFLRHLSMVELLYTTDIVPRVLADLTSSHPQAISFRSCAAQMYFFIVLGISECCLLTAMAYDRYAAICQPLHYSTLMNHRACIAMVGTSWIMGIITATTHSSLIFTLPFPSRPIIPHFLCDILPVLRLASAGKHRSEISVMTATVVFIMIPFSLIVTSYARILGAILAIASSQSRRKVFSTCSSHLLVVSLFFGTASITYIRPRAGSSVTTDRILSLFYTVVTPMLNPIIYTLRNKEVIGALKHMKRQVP
Outline: as §1

UniProt Q8VGJ3 = molecular target: T5, UniProt Q8VGJ3
T5 sequence (whole entry): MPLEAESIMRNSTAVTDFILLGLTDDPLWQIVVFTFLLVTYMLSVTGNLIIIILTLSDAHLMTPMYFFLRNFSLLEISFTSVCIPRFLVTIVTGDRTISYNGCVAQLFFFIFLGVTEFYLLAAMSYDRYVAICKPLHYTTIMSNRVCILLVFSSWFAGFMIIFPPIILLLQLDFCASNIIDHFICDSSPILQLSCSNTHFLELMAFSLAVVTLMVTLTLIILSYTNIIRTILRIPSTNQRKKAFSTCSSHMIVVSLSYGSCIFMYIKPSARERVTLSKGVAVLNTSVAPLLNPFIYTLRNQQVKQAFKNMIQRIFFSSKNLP
Outline: as §1

UniProt Q8VGJ5 = molecular target: T6, UniProt Q8VGJ5
T6 sequence (whole entry): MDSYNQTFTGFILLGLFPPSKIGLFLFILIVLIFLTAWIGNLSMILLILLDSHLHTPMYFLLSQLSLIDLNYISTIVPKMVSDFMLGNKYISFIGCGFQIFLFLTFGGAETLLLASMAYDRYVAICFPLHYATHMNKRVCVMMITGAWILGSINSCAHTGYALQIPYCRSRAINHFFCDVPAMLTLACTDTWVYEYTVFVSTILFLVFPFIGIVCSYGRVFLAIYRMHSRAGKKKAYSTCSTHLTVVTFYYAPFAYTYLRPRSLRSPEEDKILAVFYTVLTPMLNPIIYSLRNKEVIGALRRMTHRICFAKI
Outline: as §1

UniProt Q8VGL0 = molecular target: T7, UniProt Q8VGL0
T7 sequence (whole entry): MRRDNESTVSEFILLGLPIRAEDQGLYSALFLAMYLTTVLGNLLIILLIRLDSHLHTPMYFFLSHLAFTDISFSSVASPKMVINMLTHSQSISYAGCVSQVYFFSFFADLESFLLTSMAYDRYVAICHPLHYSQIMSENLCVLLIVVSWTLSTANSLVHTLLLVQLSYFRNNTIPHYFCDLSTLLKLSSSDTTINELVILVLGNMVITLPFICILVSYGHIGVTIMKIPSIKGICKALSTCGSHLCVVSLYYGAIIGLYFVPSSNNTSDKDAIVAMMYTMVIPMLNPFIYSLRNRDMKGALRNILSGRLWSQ
Outline: as §1

UniProt Q8VGL7 = molecular target: T8, UniProt Q8VGL7
T8 sequence (whole entry): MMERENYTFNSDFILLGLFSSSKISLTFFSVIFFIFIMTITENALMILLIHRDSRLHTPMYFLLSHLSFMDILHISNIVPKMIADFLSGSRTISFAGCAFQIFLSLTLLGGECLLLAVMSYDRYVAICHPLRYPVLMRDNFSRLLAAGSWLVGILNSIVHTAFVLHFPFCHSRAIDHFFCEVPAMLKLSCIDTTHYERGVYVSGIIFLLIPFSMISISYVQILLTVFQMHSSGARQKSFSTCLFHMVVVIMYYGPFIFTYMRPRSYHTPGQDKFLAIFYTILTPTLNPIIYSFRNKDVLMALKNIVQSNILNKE
Outline: as §1

UniProt Q8VGM2 = molecular target: T9, UniProt Q8VGM2
T9 sequence (whole entry): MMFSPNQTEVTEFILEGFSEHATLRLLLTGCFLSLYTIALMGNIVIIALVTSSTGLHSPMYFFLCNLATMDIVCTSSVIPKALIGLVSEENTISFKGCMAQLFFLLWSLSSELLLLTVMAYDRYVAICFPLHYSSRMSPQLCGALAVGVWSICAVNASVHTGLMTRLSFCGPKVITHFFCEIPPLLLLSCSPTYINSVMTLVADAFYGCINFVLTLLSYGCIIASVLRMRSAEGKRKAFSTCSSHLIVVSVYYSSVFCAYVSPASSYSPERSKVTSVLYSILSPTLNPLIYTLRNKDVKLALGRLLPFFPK
Outline: as §1

UniProt Q8VGP6 = molecular target: T10, UniProt Q8VGP6
T10 sequence (whole entry): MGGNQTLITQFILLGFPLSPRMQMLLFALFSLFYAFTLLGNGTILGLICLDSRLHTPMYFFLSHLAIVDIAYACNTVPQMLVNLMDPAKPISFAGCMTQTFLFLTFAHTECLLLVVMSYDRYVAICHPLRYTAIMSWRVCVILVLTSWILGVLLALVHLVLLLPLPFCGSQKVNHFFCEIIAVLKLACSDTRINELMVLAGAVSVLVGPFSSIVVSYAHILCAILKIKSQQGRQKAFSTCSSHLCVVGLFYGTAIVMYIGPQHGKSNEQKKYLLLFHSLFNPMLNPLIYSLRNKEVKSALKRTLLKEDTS
Outline: as §1

UniProt Q8VGQ3 = molecular target: T11, UniProt Q8VGQ3
T11 sequence (whole entry): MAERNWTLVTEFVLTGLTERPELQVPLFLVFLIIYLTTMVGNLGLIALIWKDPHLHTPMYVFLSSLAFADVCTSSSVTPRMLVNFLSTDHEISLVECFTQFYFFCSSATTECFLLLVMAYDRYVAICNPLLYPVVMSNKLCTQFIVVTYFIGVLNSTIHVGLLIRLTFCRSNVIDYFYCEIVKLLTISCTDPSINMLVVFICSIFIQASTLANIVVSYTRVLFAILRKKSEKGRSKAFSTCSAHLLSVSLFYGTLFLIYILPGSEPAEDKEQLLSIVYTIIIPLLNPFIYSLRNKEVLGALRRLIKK
Outline: as §1

UniProt Q8VGT4 = molecular target: T12, UniProt Q8VGT4
T12 sequence (whole entry): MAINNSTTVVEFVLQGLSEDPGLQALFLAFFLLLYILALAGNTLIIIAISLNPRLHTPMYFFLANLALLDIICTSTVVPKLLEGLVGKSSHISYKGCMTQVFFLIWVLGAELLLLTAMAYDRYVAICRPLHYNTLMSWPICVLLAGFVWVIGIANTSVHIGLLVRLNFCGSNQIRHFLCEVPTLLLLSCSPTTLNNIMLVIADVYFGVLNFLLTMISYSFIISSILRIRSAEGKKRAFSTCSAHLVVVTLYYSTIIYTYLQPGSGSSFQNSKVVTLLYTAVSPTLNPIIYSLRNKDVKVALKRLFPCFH
Outline: as §1

UniProt Q8VGU3 = molecular target: T13, UniProt Q8VGU3
T13 sequence (whole entry): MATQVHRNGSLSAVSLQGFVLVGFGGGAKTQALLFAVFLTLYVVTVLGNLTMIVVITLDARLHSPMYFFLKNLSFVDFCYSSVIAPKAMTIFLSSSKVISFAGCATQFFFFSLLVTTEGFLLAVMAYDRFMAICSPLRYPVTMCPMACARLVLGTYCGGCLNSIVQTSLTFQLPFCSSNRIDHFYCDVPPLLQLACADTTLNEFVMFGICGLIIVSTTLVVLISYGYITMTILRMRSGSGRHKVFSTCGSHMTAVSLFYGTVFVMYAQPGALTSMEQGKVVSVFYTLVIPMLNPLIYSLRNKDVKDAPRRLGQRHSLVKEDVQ
Outline: as §1

UniProt Q8VGV1 = molecular target: T14, UniProt Q8VGV1
T14 sequence (whole entry): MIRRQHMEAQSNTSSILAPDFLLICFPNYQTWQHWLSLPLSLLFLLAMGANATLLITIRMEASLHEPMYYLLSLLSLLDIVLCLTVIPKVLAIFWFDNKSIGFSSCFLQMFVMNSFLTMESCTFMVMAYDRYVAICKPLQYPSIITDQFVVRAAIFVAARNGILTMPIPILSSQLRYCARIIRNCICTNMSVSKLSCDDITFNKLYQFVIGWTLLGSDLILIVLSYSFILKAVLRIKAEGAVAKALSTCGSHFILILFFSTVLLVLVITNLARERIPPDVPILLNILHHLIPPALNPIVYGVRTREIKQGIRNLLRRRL
Outline: as §1

UniProt Q8VGV7 = molecular target: T15, UniProt Q8VGV7
T15 sequence (whole entry): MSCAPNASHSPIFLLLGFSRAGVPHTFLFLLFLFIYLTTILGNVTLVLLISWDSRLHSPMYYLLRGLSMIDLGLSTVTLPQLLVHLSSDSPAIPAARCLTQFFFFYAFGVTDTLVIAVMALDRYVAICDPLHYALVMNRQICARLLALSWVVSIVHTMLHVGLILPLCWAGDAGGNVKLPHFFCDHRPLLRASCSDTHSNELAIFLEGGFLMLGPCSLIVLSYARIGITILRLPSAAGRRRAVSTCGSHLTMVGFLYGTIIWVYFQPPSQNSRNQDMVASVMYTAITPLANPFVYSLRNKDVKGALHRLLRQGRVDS
Outline: as §1

UniProt Q8VGX3 = molecular target: T16, UniProt Q8VGX3
T16 sequence (whole entry): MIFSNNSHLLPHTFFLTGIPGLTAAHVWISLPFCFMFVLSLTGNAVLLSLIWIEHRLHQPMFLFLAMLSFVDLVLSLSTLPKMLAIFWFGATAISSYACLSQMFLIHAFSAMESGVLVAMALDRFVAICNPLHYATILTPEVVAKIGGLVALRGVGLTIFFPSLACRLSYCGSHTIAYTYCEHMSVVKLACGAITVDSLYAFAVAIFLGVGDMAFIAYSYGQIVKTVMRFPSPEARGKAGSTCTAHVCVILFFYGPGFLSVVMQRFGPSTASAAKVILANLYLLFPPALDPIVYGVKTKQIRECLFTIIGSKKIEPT
Outline: as §1

UniProt Q8VGX5 = molecular target: T17, UniProt Q8VGX5
T17 sequence (whole entry): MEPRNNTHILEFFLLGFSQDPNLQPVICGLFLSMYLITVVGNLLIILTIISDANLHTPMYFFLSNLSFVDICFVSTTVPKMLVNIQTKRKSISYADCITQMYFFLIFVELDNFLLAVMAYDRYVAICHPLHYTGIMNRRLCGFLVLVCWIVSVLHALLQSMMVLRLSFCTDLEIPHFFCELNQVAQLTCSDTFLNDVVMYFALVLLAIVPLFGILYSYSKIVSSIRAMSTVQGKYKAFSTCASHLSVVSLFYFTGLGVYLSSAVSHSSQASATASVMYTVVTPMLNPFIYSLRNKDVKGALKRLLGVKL
Outline: as §1

UniProt Q8VGE3 = molecular target: UniProt Q8VGE3
UniProt Q8VGE3, sequence (Q8VGE3 as listed by the source): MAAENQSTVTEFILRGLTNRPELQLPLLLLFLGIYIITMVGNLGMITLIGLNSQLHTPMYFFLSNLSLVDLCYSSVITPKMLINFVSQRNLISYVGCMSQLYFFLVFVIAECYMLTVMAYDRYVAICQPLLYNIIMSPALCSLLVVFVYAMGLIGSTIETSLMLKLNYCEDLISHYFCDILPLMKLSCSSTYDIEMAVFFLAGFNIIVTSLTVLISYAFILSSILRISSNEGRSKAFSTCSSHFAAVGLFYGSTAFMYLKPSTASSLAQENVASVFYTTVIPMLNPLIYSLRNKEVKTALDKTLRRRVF
Outline: as §1

UniProt Q8VGK6 = molecular target: UniProt Q8VGK6
UniProt Q8VGK6, sequence (Q8VGK6 as listed by the source): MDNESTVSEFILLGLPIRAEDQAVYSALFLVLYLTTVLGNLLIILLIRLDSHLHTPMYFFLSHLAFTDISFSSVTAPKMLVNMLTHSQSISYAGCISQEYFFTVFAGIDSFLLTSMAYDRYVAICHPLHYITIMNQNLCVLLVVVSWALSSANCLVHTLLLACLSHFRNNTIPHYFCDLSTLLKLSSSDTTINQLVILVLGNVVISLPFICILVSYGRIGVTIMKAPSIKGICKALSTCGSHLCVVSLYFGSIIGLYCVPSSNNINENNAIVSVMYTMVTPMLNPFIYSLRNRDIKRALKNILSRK
Outline: as §1

UniProt Q8VGW5 = molecular target: T18, UniProt Q8VGW5
T18 sequence (whole entry): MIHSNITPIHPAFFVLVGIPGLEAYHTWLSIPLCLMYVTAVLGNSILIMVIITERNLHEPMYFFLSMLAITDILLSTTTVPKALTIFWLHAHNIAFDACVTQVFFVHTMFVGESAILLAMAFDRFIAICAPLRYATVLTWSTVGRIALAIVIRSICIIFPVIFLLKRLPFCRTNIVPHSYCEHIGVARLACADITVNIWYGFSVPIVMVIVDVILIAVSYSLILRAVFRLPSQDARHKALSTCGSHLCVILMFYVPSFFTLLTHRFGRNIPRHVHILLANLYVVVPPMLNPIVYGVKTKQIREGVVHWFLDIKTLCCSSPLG
Outline: as §1

Measured: odorant receptor agonist call

CC(O)c1ccccc1 (stereo not given)
inactive: UniProt Q8VGC6

O=C(Cl)CCCCCCCC(=O)Cl
inactive: UniProt Q8VGC6

CCCCCCCCS
active: UniProt Q8VGC6
not listed: UniProt Q8VGE3 | UniProt Q8VGK6 | UniProt Q8VGW5
inactive: all other assays above

CCCCC(=O)O
not listed: UniProt Q8VGE3 | UniProt Q8VGK6 | UniProt Q8VGW5
inactive: all other assays above

O=c1ccc2ccccc2o1
active: UniProt Q8VGE3 | UniProt Q8VGH1 | UniProt Q8VGK6 | UniProt Q8VGX5
not listed: UniProt Q8VGJ3 | UniProt Q8VGU3 | UniProt Q8VGV7 | UniProt Q8VGX3 | UniProt Q8VGW5
inactive: all other assays above

CCC(=O)OC(C)(C)C
inactive: UniProt Q8VGC6

CCCCCCCCCO
active: UniProt Q8VGC6 | UniProt Q8VGP6
not listed: UniProt Q8VGE3 | UniProt Q8VGK6
inactive: all other assays above
